Data as given in ChEMBL document CHEMBL1128382, “N4-unsubstituted N1-arylpiperazines as high-affinity 5-HT1A receptor ligands” (J Med Chem, 1995).

biological target: T1, 5-hydroxytryptamine receptor 1A (Rattus norvegicus, UniProt P19327); assay: Displacement of [3H]2-(di-N-propylamino)-8-hydroxytetralin from central 5-hydroxytryptamine 1A receptor recognition sites in rat frontal cortex homogenates.; format: tissue-based
T1 sequence (P19327 whole entry): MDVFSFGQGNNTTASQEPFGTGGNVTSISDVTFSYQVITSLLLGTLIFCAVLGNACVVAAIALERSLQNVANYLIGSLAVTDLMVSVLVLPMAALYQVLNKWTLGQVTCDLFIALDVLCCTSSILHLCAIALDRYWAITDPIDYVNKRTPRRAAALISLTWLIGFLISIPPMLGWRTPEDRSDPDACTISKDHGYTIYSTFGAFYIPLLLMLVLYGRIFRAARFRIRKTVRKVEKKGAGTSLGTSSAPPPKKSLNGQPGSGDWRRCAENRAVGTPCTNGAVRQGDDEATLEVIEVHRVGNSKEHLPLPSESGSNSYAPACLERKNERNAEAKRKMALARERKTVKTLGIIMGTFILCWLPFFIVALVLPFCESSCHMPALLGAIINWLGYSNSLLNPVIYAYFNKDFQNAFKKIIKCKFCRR
Procedure, shortened: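 Competition binding against tritiated 8-OH-DPAT in rat frontal cortex homogenate. Ki values come from n separate determinations, each testing four to six ligand concentrations in triplicate.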

| SMILES | Ki |
| --- | --- |
| COc1ccc(N2CCNCC2)c2occc12 | 430 nM |
| O=[N+]([O-])c1ccc2ccoc2c1N1CCNCC1 | 140 nM |
| Brc1coc2c(N3CCNCC3)cccc12 | 130 nM |
| c1ccc(N2CCNCC2)cc1 [PHENYLPIPERAZINE] | 500 nM |
| Cc1cc(N2CCNCC2)c2occc2c1 | 120 nM |
| C1=COc2c(cccc2N2CCNCC2)O1 | 12 nM |
| c1cc(N2CCNCC2)c2[nH]ccc2c1 | 200 nM |
| Cc1cc2cccc(N3CCNCC3)c2o1 | 13 nM |
| COc1cc(N2CCNCC2)c2occc2c1 | 28 nM |
| COc1ccc(N2CCNCC2)cc1 | 20000 nM |
| Fc1ccc2ccoc2c1N1CCNCC1 | 5.8 nM |
| c1ccc2c(N3CCNCC3)cccc2c1 | 18 nM |
| COc1ccc2c(c1N1CCNCC1)OCCO2 | > 10000 nM |
| Brc1ccc(N2CCNCC2)c2occc12 | 300 nM |
| COc1cccc(N2CCNCC2)c1 | 320 nM |
| Fc1cc(N2CCNCC2)c2occc2c1 | 105 nM |
| Cc1ccc(N2CCNCC2)c2occc12 | 220 nM |
| c1cc(N2CCNCC2)c2sccc2c1 | 9.9 nM |
| c1cc2c(c(N3CCNCC3)c1)CCCC2 | 84 nM |
| N#Cc1ccc2ccoc2c1N1CCNCC1 | 220 nM |
| Cc1coc2c(N3CCNCC3)cccc12 | 73 nM |
| Fc1ccc(N2CCNCC2)c2occc12 | 18 nM |
| Brc1cc(N2CCNCC2)c2occc2c1 | 35 nM |
| CC1=COc2c(cccc2N2CCNCC2)O1 | 5.2 nM |
| Clc1ccc2c(c1N1CCNCC1)OCCO2 | 200 nM |
| COc1cccc(N2CCNCC2)c1OC | 1000 nM |
